How the values were obtained:
dengue virus type 2 = assay: Antiviral activity against Dengue virus 2 infected in human HuH7 cells incubated for 48 hrs by luciferase reporter gene assay; conditions: Huh-7, 48 h
[1] = Cytotoxicity against human HuH7 cells assessed as reduction in cell viability incubated for 48 hrs by alamar blue reagent based cell viability assay; set-up: species or system Huh-7
Outline: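 Run in parallel on the same DENV2-infected Huh7 cultures (MOI 0.05, 4 h infection). Viability measured with AlamarBlue per the manufacturer's protocol, with fluorescence detected at 560 nm. CC50 calculated as the half-maximal cytotoxic concentration.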

[2] = target: T1, Cyclin-G-associated kinase (Homo sapiens, UniProt O14976); assay: Inhibition of tracer 222 binding to recombinant human GST-tagged GAK (1 to 329 residues) expressed in insect cells incubated for 1 hr by Lanthascreen assay
T1 sequence (O14976 whole entry): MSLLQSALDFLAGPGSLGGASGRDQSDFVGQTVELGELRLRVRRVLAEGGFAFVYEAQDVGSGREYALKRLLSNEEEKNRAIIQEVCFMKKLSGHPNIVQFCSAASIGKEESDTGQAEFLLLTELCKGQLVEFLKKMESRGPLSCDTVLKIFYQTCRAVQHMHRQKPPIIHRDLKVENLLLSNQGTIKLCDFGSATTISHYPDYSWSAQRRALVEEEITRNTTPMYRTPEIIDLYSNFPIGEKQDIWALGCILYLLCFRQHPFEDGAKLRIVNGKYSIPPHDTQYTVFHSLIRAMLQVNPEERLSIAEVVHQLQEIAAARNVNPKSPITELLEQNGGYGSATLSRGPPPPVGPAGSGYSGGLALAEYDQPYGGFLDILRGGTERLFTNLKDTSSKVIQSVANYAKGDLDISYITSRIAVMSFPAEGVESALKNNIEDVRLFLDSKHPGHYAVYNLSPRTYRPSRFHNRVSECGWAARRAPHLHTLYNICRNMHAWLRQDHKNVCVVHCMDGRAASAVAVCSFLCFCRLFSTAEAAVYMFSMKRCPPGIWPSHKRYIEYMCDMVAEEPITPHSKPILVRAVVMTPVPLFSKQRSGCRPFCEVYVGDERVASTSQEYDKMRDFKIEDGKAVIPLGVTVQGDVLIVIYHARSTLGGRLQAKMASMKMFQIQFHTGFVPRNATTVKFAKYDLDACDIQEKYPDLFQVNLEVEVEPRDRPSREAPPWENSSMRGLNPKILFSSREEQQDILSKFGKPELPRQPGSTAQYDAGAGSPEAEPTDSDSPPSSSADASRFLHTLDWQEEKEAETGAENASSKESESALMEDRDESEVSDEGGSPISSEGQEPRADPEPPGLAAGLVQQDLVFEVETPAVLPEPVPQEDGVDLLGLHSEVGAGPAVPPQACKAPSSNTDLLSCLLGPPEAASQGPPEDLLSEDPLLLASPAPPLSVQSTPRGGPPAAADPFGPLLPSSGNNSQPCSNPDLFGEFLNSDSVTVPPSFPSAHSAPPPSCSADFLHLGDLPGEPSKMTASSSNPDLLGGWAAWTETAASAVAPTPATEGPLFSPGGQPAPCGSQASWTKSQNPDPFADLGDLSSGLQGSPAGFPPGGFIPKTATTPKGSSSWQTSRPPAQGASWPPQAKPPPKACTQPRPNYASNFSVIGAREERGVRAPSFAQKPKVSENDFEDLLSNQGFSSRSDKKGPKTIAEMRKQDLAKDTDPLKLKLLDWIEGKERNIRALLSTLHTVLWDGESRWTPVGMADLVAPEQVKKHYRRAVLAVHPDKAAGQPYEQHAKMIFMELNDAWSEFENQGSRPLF

Row | SMILES | EC50 (dengue virus type 2) | IC50 [2] | CC50 at 48 h [1]
1 | COc1cccc(-c2ccc3nsc(N4C[C@@H](C)O[C@@H](C)C4)c3n2)c1 | > 10 µM |  | > 10 µM
2 | COc1cc(-c2cnc3c(N4C[C@@H](C)O[C@@H](C)C4)snc3c2)ccc1N | 0.82 µM | 39.4 nM | > 25 µM
3 | C#Cc1cccc(Nc2ncnc3cc(OCCOC)c(OCCOC)cc23)c1 [ERLOTINIB] | 1.22 µM |  | > 10 µM
4 | C[C@@H]1CN(c2snc3ccc(-c4ccc(C(F)(F)F)cc4)nc23)C[C@H](C)O1 |  | > 370 nM | 
5 | COc1ccc(-c2ccc3nsc(N4C[C@@H](C)O[C@@H](C)C4)c3n2)cc1OC | 1.05 µM |  | > 10 µM
6 | COc1cc(-c2cnc3c(N4C[C@@H](C)O[C@@H](C)C4)snc3c2)cc(OC)c1OC | 2.79 µM |  | > 10 µM

Continued, in another order:

Row | EC50 (dengue virus type 2) | IC50 [2] | SMILES | CC50 at 48 h [1]
7 | > 10 µM |  | COc1cc(-c2cnc3c(N4C[C@@H](C)O[C@@H](C)C4)snc3c2)ccc1C(=O)O | > 10 µM
8 | 10.1 µM |  | COc1cc(-c2cnc3c(N4C[C@@H](C)O[C@@H](C)C4)snc3c2)ccc1C(N)=O | > 10 µM
9 |  | > 3330 nM | C[C@@H]1CN(c2snc3cc(/C=C/c4ccccc4)cnc23)C[C@H](C)O1 | 
10 |  | > 370 nM | COc1cc(-c2cnc3c(N4C[C@@H](C)O[C@@H](C)C4)snc3c2)ccc1C(=O)Nc1ccccc1 | 
11 | 5.83 µM |  | COc1cc(-c2cnc3c(N4C[C@@H](C)O[C@@H](C)C4)snc3c2)ccc1C(=O)NCc1ccccc1 | > 10 µM
12 |  | > 3330 nM | COc1ccc(-c2cnc3c(N4C[C@@H](C)O[C@@H](C)C4)snc3c2)cn1 | 
13 |  | > 10000 nM | C[C@@H]1CN(c2snc3cc(C#Cc4ccccc4)cnc23)C[C@H](C)O1 | 
14 | 8.85 µM |  | COc1cc(-c2cnc3c(N4C[C@@H](C)O[C@@H](C)C4)snc3c2)ccc1C(=O)N1CCCC1 | > 10 µM
